Legend:
[1] = system: Human immunodeficiency virus 1; assay: Antiviral activity against HIV1 3B; assay type: functional, organism-based; conditions: Human immunodeficiency virus 1, 3B
[2] = Cmax in Beagle dog at 15 mg/kg, po; assay type: ADME, organism-based, Canis lupus familiaris; set-up: dose 15 mg/kg, route oral; conditions: in vivo
[3] = system: Human immunodeficiency virus 1; assay: Ratio of EC50 for HIV1 mutant strain 5 to EC50 for wild type HIV1; assay type: functional
[4] = Plasma clearance in Beagle dog at 15 mg/kg, iv; assay type: ADME, organism-based, Canis lupus familiaris; set-up: dose 15 mg/kg, route intravenous
[5] = system: Human immunodeficiency virus 1; assay: Antiviral activity against wild type HIV1; assay type: functional, organism-based
[6] = AUC in Beagle dog at 15 mg/kg, po; assay type: ADME, organism-based, Canis lupus familiaris; set-up: dose 15 mg/kg, route oral; conditions: plasma
[7] = system: Human immunodeficiency virus 1; assay: Antiviral activity against multidrug resistant HIV1; assay type: functional, organism-based
Method in brief: (§1)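 PhenoSense phenotypic susceptibility assay on multi-drug-resistant clinical HIV-1 protease variant strains, run in parallel with a wild-type reference. EC50 read in µM. Fold change is mutant EC50 divided by wild-type EC50.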

[8] = Metabolic stability in rat liver microsomes assessed as compound remaining at 5 uM in presence of 0.5 uM ritonavir by RP-HPLC; assay type: ADME, Microsome; conditions: with ritonavir 0.5 uM, read-out: Stability
[9] = Tmax in Beagle dog at 15 mg/kg, po; assay type: ADME, organism-based, Canis lupus familiaris; set-up: dose 15 mg/kg, route oral; conditions: in vivo
[10] = system: Human immunodeficiency virus 1; assay: Antiviral activity against HIV1 mutant strain 4; assay type: functional, organism-based
[11] = Oral bioavailability in Beagle dog at 15 mg/kg; assay type: ADME, organism-based, Canis lupus familiaris; conditions: in vivo
Protease = Protease (Human immunodeficiency virus 1, UniProt Q9YQ12); assay: Inhibition of HIV1 protease
[12] = Metabolic stability in human liver microsomes assessed as compound remaining at 5 uM in presence of UDPGA by RP-HPLC; assay type: ADME, Microsome; conditions: read-out: Stability
Method in brief: (§2)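 Test drug at 5 µM incubated with liver microsomes (0.5 mg/ml) plus cofactor (1 mM NADPH or 5 mM UDPGA) at 37 °C for 30 min. Residual drug measured by RP-HPLC. Values are the mean percent remaining of duplicates.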

[13] = system: Human immunodeficiency virus 1; assay: Ratio of EC50 for HIV1 mutant strain 7 to EC50 for wild type HIV1; assay type: functional
Method in brief: (§3)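 PhenoSense phenotypic assay. Strain 7 protease mutations include T4A, L10I, K20R, L23I, L33F, E35D, M36I, K43T, M46L. EC50 in µM. Fold change is versus the wild-type EC50.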

[14] = system: Human immunodeficiency virus 1; assay: Antiviral activity against HIV1 mutant strain 5; assay type: functional, organism-based
[15] = Metabolic stability in dog liver microsomes assessed as compound remaining at 5 uM in presence of 0.5 uM ritonavir by RP-HPLC; assay type: ADME, Canis lupus familiaris, Microsome; conditions: with ritonavir 0.5 uM, read-out: Stability
[16] = system: Human immunodeficiency virus 1; assay: Ratio of EC50 for HIV1 mutant strain 2 to EC50 for wild type HIV1; assay type: functional
Method in brief: (§4)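 PhenoSense phenotypic assay. Strain 2 protease carries L10I, G16A, K45V, F53L, I54V, K55N, D60E, L63P, A71V, I72K, V77I, V82F, I84V, L90M, I93L. EC50 in µM. Fold change is versus the wild-type EC50.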

[17] = Metabolic stability in rat liver microsomes assessed as compound remaining at 5 uM by RP-HPLC; assay type: ADME, Microsome; conditions: read-out: Stability; method in brief: as §2
[18] = system: Human immunodeficiency virus 1; assay: Ratio of EC50 for HIV1 mutant strain 4 to EC50 for wild type HIV1; assay type: functional
[19] = Metabolic stability in human liver microsomes assessed as compound remaining at 5 uM by RP-HPLC; assay type: ADME, Microsome; conditions: read-out: Stability; method in brief: as §2
[20] = Metabolic stability in dog liver microsomes assessed as compound remaining at 5 uM by RP-HPLC; assay type: ADME, Canis lupus familiaris, Microsome; conditions: read-out: Stability; method in brief: as §2
Liver [21] = assay: Metabolic stability in dog liver microsomes assessed as compound remaining in presence of UDPGA by RP-HPLC; assay type: ADME, Canis lupus familiaris, Microsome; method in brief: as §2
[22] = Tmax in Beagle dog at 15 mg/kg, po co-administered with 7.5 mg/kg of ritonavir, po; assay type: ADME, organism-based, Canis lupus familiaris; conditions: in vivo
[23] = system: Human immunodeficiency virus 1; assay: Ratio of EC50 for HIV1 mutant strain 3 to EC50 for wild type HIV1; assay type: functional
[24] = Cmax in Beagle dog at 15 mg/kg, po co-administered with 7.5 mg/kg of ritonavir, po; assay type: ADME, organism-based, Canis lupus familiaris; set-up: dose 15 mg/kg, route oral; conditions: in vivo
[25] = system: Human immunodeficiency virus 1; assay: Ratio of EC50 for HIV1 mutant strain 6 to EC50 for wild type HIV1; assay type: functional
[26] = system: Human immunodeficiency virus 1; assay: Antiviral activity against HIV1 mutant strain 3; assay type: functional, organism-based
[27] = Plasma concentration in Beagle dog at 15 mg/kg, po after 12 hrs; assay type: ADME, organism-based, Canis lupus familiaris; set-up: dose 15 mg/kg, route oral
[28] = Metabolic stability in human liver microsomes assessed as compound remaining at 5 uM in presence of NADPH by RP-HPLC; assay type: ADME, Microsome; conditions: read-out: Stability; method in brief: as §2
[29] = Metabolic stability in dog liver microsomes assessed as compound remaining at 5 uM in presence of 2.5 uM ritonavir by RP-HPLC; assay type: ADME, Canis lupus familiaris, Microsome; conditions: with ritonavir 2.5 uM, read-out: Stability
[30] = system: Human immunodeficiency virus 1; assay: Antiviral activity against HIV1 3B in presence of 50% human serum; assay type: functional, organism-based; conditions: Human immunodeficiency virus 1, 3B
[31] = system: Human immunodeficiency virus 1; assay: Antiviral activity against HIV1 mutant strain 6; assay type: functional, organism-based
[32] = Plasma concentration in Beagle dog at 15 mg/kg, po after 12 hrs co-administered with 7.5 mg/kg of ritonavir, po; assay type: ADME, organism-based, Canis lupus familiaris
[33] = system: Human immunodeficiency virus 1; assay: Antiviral activity against HIV1 mutant strain 7; assay type: functional, organism-based; method in brief: as §3
[34] = system: Human immunodeficiency virus 1; assay: Antiviral activity against HIV1 mutant strain 2; assay type: functional, organism-based; method in brief: as §4
[35] = Volume of distribution at steady state in Beagle dog at 15 mg/kg, iv; assay type: ADME, organism-based, Canis lupus familiaris; set-up: dose 15 mg/kg, route intravenous; conditions: in vivo, read-out: Vdss
Liver [36] = assay: Metabolic stability in dog liver microsomes assessed as compound remaining in presence of NADPH by RP-HPLC; assay type: ADME, Canis lupus familiaris, Microsome; method in brief: as §2
[37] = system: Human immunodeficiency virus 1; assay: Ratio of EC50 for HIV1 mutant strain 1 to EC50 for wild type HIV1; assay type: functional; method in brief: as §1
[38] = Metabolic stability in human liver microsomes assessed as compound remaining at 5 uM in presence of 2.5 uM ritonavir by RP-HPLC; assay type: ADME, Microsome; conditions: with ritonavir 2.5 uM, read-out: Stability
[39] = Metabolic stability in human liver microsomes assessed as compound remaining at 5 uM in presence of 0.5 uM ritonavir by RP-HPLC; assay type: ADME, Microsome; conditions: with ritonavir 0.5 uM, read-out: Stability
[40] = Metabolic stability in rat liver microsomes assessed as compound remaining at 5 uM in presence of 2.5 uM ritonavir by RP-HPLC; assay type: ADME, Microsome; conditions: with ritonavir 2.5 uM, read-out: Stability
[41] = system: Human immunodeficiency virus 1; assay: Antiviral activity against HIV1 mutant strain 1; assay type: functional, organism-based; method in brief: as §1
[42] = AUC in Beagle dog at 15 mg/kg, po co-administered with 7.5 mg/kg of ritonavir, po; assay type: ADME, organism-based, Canis lupus familiaris; conditions: plasma

Sequence of Protease (Q9YQ12 whole entry): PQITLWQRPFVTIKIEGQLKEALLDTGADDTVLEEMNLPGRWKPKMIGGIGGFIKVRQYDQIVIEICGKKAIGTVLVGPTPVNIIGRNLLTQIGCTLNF

With `COc1cccc(C[C@H](NC(=O)c2cccc(N)c2Cl)[C@H](O)C(=O)N2CSC(C)(C)[C@H]2C(=O)NCc2c(C)cccc2C)c1` the EC50 [1] was 4 nM, the Cmax [2] was 2800 nM and the “Ratio EC50” value [3] was 38. For the same compound, the clearance [4] was 18.3 mL/min/kg, the EC50 [5] was 5.6 nM and the AUC [6] was 15.6 µM·h. The IC50 [7] was 22 nM, the remaining at 5 µM [8] was 41% and the Tmax [9] was 2 h. The EC50 [10] was 22 nM, the bioavailability [11] was 71% and the Ki (Protease) was 0.134 nM. For the same compound, the remaining at 5 µM [12] was greater than 95%, the “Ratio EC50” value [13] was 7 and the EC50 [14] was 214 nM. For the same compound, the remaining at 5 µM [15] was 90%, the “Ratio EC50” value [16] was 19 and the remaining at 5 µM [17] was 21%. For the same compound, the “Ratio EC50” value [18] was 4, the remaining at 5 µM [19] was 49% and the remaining at 5 µM [20] was 36%. The Stability (Liver [21]) was greater than 95%, the Tmax [22] was 3 h and the “Ratio EC50” value [23] was 22. For the same compound, the Cmax [24] was 5300 nM, the “Ratio EC50” value [25] was 17 and the EC50 [26] was 122 nM. For the same compound, the concentration at 12 h [27] was 130 nM, the remaining at 5 µM [28] was 64% and the remaining at 5 µM [29] was greater than 95%. It also gave an EC50 [30] of 6 nM, an EC50 [31] of 96 nM and a concentration at 12 h [32] of 2950 nM. It also gave an EC50 [33] of 42 nM, an EC50 [34] of 106 nM and a Vd [35] of 1.3 L/kg. For the same compound, the Stability (Liver [36]) was 47%, the “Ratio EC50” value [37] was 27 and the remaining at 5 µM [38] was greater than 95%. The remaining at 5 µM [39] was 93%, the remaining at 5 µM [40] was 55% and the EC50 [41] was 150 nM. For the same compound, the AUC [42] was 52.8 µM·h.

Work on `Cc1ccccc1CNC(=O)[C@H]1N(C(=O)[C@@H](O)[C@H](Cc2ccccc2)NC(=O)c2cccc(O)c2C)CSC1(C)C` yielded an EC50 [1] of 26 nM, a Cmax [2] of 3100 nM and a clearance [4] of 15 mL/min/kg. The AUC [6] was 6.5 µM·h, the remaining at 5 µM [8] was 16% and the Tmax [9] was 0.5 h. The bioavailability [11] was 25%, the Ki (Protease) was 0.035 nM and the remaining at 5 µM [12] was 55%. It also gave a remaining at 5 µM [15] of 92%, a remaining at 5 µM [17] of 12% and a remaining at 5 µM [19] of 13%. It also gave a remaining at 5 µM [20] of 46%, a Stability (Liver [21]) of 91% and a concentration at 12 h [27] of 30 nM. For the same compound, the remaining at 5 µM [28] was 27%, the remaining at 5 µM [29] was 93% and the EC50 [30] was 52 nM. For the same compound, the Vd [35] was 1.6 L/kg, the Stability (Liver [36]) was 49% and the remaining at 5 µM [38] was 59%. It also gave a remaining at 5 µM [39] of 56% and a remaining at 5 µM [40] of 31%.

In the case of `COC(=O)N[C@H](C(=O)N[C@@H](Cc1ccccc1)[C@@H](O)CN(Cc1ccc(-c2ccccn2)cc1)NC(=O)[C@@H](NC(=O)OC)C(C)(C)C)C(C)(C)C` [ATAZANAVIR], the EC50 [1] is reported as less than 4 nM, the Cmax [2] is reported as 4200 nM and the “Ratio EC50” value [3] is reported as 180. It also gave a clearance [4] of 26.7 mL/min/kg, an EC50 [5] of 1.5 nM and an AUC [6] of 15 µM·h. The Tmax [9] was 0.5 h, the EC50 [10] was 95 nM and the bioavailability [11] was 102%. For the same compound, the Ki (Protease) was 0.05 nM, the remaining at 5 µM [12] was greater than 95% and the “Ratio EC50” value [13] was 50. The EC50 [14] was 266 nM, the “Ratio EC50” value [16] was 32 and the “Ratio EC50” value [18] was 64. The Stability (Liver [21]) was greater than 95%, the “Ratio EC50” value [23] was 16 and the “Ratio EC50” value [25] was 90. The EC50 [26] was 23 nM, the concentration at 12 h [27] was 50 nM and the remaining at 5 µM [28] was 83%. For the same compound, the EC50 [30] was 9 nM, the EC50 [31] was 134 nM and the EC50 [33] was 74 nM. The EC50 [34] was 48 nM, the Vd [35] was 2 L/kg and the Stability (Liver [36]) was 83%. The “Ratio EC50” value [37] was 62 and the EC50 [41] was 92 nM.

For `Cc1cccc(C)c1OCC(=O)N[C@@H](Cc1ccccc1)[C@@H](O)C[C@H](Cc1ccccc1)NC(=O)[C@H](C(C)C)N1CCCNC1=O` [LOPINAVIR], the EC50 [1] was 8 nM, the EC50 [5] was 3.7 nM and the remaining at 5 µM [8] was 83%. For the same compound, the EC50 [10] was 66 nM, the EC50 [14] was 807 nM and the remaining at 5 µM [15] was 83%. For the same compound, the remaining at 5 µM [17] was 11%, the remaining at 5 µM [19] was 10% and the remaining at 5 µM [20] was 16%. The EC50 [26] was 657 nM, the remaining at 5 µM [29] was greater than 95% and the EC50 [30] was 8 nM. The EC50 [31] was 411 nM, the EC50 [33] was 212 nM and the EC50 [34] was 251 nM. The remaining at 5 µM [38] was greater than 95%, the remaining at 5 µM [39] was greater than 95% and the remaining at 5 µM [40] was greater than 95%. The EC50 [41] was 214 nM.

Source: ChEMBL document CHEMBL1143257, “Structure-activity relationships of novel HIV-1 protease inhibitors containing the 3-amino-2-chlorobenzoyl-allophenylnorstatine structure” (Bioorg Med Chem, 2008)
